According to ChEMBL document CHEMBL3421547, “Novel myricetin derivatives: Design, synthesis and anticancer activity” (Eur J Med Chem, 2015):
Calls of active or inactive are those of the source. The rule behind the calls is not given here.

Legend:
MDA-MB-231 [1] = experiment: Cytotoxicity against human MDA-MB-231 cells after 48 hrs by MTT assay; conditions: MDA-MB-231, 48 h
Bcap37 = experiment: Cytotoxicity against human Bcap37 cells after 48 hrs by MTT assay; conditions: Bcap37, 48 h
MGC-803 = experiment: Cytotoxicity against human MGC803 cells after 48 hrs by MTT assay; conditions: MGC-803, 48 h
SGC-7901 = experiment: Cytotoxicity against human SGC7901 cells after 48 hrs by MTT assay; conditions: SGC-7901, 48 h
[2] = molecular target: Telomerase reverse transcriptase (Homo sapiens, UniProt O14746); experiment: Inhibition of telomerase in human MDA-MB-231 cells after 24 hrs by TRAP-PCR-ELISA; assay type: cell-based
Telomerase reverse transcriptase, sequence (O14746 whole entry): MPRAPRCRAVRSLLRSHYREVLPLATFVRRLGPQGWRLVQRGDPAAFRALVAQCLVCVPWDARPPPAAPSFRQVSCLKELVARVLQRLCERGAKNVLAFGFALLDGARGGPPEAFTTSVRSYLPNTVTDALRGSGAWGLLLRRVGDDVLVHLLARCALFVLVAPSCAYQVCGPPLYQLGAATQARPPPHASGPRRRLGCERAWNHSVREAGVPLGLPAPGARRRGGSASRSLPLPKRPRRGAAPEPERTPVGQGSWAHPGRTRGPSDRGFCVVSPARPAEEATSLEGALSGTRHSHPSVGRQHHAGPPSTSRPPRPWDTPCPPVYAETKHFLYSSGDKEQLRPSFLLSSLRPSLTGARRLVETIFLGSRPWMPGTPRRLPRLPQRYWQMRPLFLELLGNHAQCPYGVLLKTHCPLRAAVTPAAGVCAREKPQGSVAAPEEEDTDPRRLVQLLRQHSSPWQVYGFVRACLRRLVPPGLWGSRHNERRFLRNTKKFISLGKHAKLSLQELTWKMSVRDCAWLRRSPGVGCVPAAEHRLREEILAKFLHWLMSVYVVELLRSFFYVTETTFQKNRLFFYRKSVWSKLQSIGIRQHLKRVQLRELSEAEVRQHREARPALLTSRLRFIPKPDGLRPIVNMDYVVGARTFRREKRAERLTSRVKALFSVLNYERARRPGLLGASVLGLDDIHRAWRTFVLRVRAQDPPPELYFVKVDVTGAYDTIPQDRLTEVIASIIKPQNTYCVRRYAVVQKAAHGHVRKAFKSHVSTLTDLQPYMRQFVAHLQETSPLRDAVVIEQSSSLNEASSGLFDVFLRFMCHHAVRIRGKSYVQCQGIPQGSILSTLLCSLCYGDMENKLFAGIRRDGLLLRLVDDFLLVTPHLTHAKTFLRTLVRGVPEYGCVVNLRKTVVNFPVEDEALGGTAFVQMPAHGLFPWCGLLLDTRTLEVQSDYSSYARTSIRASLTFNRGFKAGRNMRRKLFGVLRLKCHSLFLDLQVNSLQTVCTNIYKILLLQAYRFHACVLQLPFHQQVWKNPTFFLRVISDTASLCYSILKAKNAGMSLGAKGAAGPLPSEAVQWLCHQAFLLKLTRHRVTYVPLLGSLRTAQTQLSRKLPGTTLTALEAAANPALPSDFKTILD
Outline: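 MDA-MB-231 cells grown in DMEM with 10% FBS plus penicillin/streptomycin, 5 × 10^4 seeded in T25 flasks and allowed to adhere. Treated 24 h at 60, 20, 6.67, 2.22, 0.74, 0.25 and 0.082, with staurosporine included. Lysed in RIPA 30 min on ice, supernatant taken after 12,000 g spin at 4 °C. Telomerase read by TRAP-PCR-ELISA kit at 490 nm; mean ± SD.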

MDA-MB-231 [3] = experiment: Antiproliferative activity against human MDA-MB-231 cells assessed as breaking and crack at 1 to 10 uM after 24 to 72 hrs by inverted microscopic analysis; assay type: functional, cell-based
Outline: (§1)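 MDA-MB-231 seeded at 3 × 10^4 cells/mL in DMEM with 10% FBS and grown 24 h at 37 °C, 5% CO2. Compounds in DMSO added (final DMSO ≤0.1%) at 1 and 10 concentrations for 24, 48 and 72 h. Morphology observed by inverted microscope and photographed in randomly chosen fields.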

MDA-MB-231 [4] = experiment: Down regulation of p65 protein expression in human MDA-MB-231 cells at 1 uM after 48 hrs by Western blotting analysis; assay type: functional, cell-based
MDA-MB-231 [5] = experiment: Down regulation of TERT protein expression in human MDA-MB-231 cells at 1 uM after 48 hrs by Western blotting analysis; assay type: functional, cell-based
Outline: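 MDA-MB-231 cells treated 48 h, with AZT (3.0 mmol/L) as reference. Cells lysed in RIPA and protein measured by BCA; 30 or 50 total protein run on SDS-PAGE and blotted to PVDF. Primary antibodies applied 1 h in TBS/Tween-20 with 3% Marvel (anti-TERT 1:500, β-actin loading control). HRP secondaries, ECL detection.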

MDA-MB-231 [6] = experiment: Antiproliferative activity against human MDA-MB-231 cells assessed as cell distortion at 1 to 10 uM after 24 to 72 hrs by inverted microscopic analysis; assay type: functional, cell-based
Outline: as §1

MDA-MB-231 [7] = experiment: Cell cycle arrest in human MDA-MB-231 cells assessed as accumulation at S phase at 1 uM after 48 hrs by flow cytometry (reference value: 34.6 +/- 0.31%); assay type: functional
MDA-MB-231 [8] = experiment: Cell cycle arrest in human MDA-MB-231 cells assessed as accumulation at G0/G1 phase at 1 uM after 48 hrs by flow cytometry (reference value: 40.5 +/- 0.38%); assay type: functional
MDA-MB-231 [9] = experiment: Cell cycle arrest in human MDA-MB-231 cells assessed as accumulation at G2 phase at 1 uM after 48 hrs by flow cytometry (reference value: 34.6 +/- 0.31%); assay type: functional

IC50 [2] [µM]	SMILES	IC50 (MDA-MB-231 [1]) [µM]	IC50 (Bcap37) [µM]	IC50 (MGC-803) [µM]	IC50 (SGC-7901) [µM]	other results
–	COc1cc(OC)c2c(=O)c(OCCCCN3CCCC3)c(-c3cc(OC)c(OC)c(OC)c3)oc2c1	10.4	18	18.6	26.8	–
35.7	CCN(CC)CCCOc1c(-c2cc(OC)c(OC)c(OC)c2)oc2cc(OC)cc(OC)c2c1=O	–	43	40.2	56.9	–
–	COc1cc(OC)c2c(=O)c(OCCCCN3CCN(C)CC3)c(-c3cc(OC)c(OC)c(OC)c3)oc2c1	3.87	4.17	12.2	6.95	–
3.07	COc1cc(OC)c2c(=O)c(OCCCN3CCCCC3)c(-c3cc(OC)c(OC)c(OC)c3)oc2c1	2.16	2.96	10	16.5	–
–	COc1cccc2c1C(=O)c1c(O)c3c(c(O)c1C2=O)C[C@@](O)(C(=O)CO)C[C@@H]3O[C@H]1C[C@H](N)[C@H](O)[C@H](C)O1 [DOXORUBICIN]	2.01	2.87	3.22	3.5	Activity (MDA-MB-231 [3]): Active
–	COc1cc(OC)c2c(=O)c(OCC(=O)N/N=C/c3ccc(C)cc3)c(-c3cc(OC)c(OC)c(OC)c3)oc2c1	4.57	5.17	3.51	10.1	–
28.9	COc1cc(OC)c2c(=O)c(OCCCN3CCCC3)c(-c3cc(OC)c(OC)c(OC)c3)oc2c1	–	–	32.1	–	–
–	COc1cc(OC)c2c(=O)c(OCCCCN3CCOCC3)c(-c3cc(OC)c(OC)c(OC)c3)oc2c1	4.17	5.24	20.6	12.5	–
–	COc1cc(OC)c2c(=O)c(OCCCN3CCOCC3)c(-c3cc(OC)c(OC)c(OC)c3)oc2c1	2.9	4.68	21	11.2	–
0.91	COc1cc(OC)c2c(=O)c(OCC(=O)N/N=C/c3ccco3)c(-c3cc(OC)c(OC)c(OC)c3)oc2c1	1.86	3.11	6.05	5.72	Activity (MDA-MB-231 [4]): Active; Activity (MDA-MB-231 [5]): Active; Activity (MDA-MB-231 [6]): Active; Activity (MDA-MB-231 [7]): 28.4%; Activity (MDA-MB-231 [8]): 44.3%; Activity (MDA-MB-231 [9]): 27.4%
–	COc1cc(OC)c2c(=O)c(OCC(=O)N/N=C/c3sccc3C)c(-c3cc(OC)c(OC)c(OC)c3)oc2c1	4.47	8.35	7.74	10.2	–
2	COc1cc(OC)c2c(=O)c(OCCCCN3CCCCC3)c(-c3cc(OC)c(OC)c(OC)c3)oc2c1	3.03	2.62	26.8	6.08	–
40.3	CCN(CC)CCCCOc1c(-c2cc(OC)c(OC)c(OC)c2)oc2cc(OC)cc(OC)c2c1=O	13	–	–	–	–
1.82	COc1cc(OC)c2c(=O)c(OCC(=O)N/N=C/c3ccccc3F)c(-c3cc(OC)c(OC)c(OC)c3)oc2c1	3.4	4.09	2.78	7.72	–
19.7	COc1cc(OC)c2c(=O)c(OCCCN3CCN(C)CC3)c(-c3cc(OC)c(OC)c(OC)c3)oc2c1	30.1	38	–	–	–
0.17	C/C(=C\C(=O)Nc1ccccc1C(=O)O)c1ccc2ccccc2c1	–	–	–	–	–
–	COc1cc(OC)c2c(=O)c(OCC(=O)N/N=C/c3ccccn3)c(-c3cc(OC)c(OC)c(OC)c3)oc2c1	9.89	18.8	15.3	16.2	–
–	COc1cc(OC)c2c(=O)c(OCC(=O)N/N=C/c3ccc[nH]3)c(-c3cc(OC)c(OC)c(OC)c3)oc2c1	3.75	7	5.61	8.73	–

SMILES	IC50 [2] [µM]	IC50 (MDA-MB-231 [1]) [µM]	IC50 (Bcap37) [µM]	IC50 (MGC-803) [µM]	IC50 (SGC-7901) [µM]	other results
CC[n+]1c(-c2ccccc2)c2cc(N)ccc2c2ccc(N)cc21 [HOMIDIUM BROMIDE]	2.33	–	–	–	–	–
